Test results as given in ChEMBL document CHEMBL4033790, “Design and Synthesis of Novel Deuterated Ligands Functionally Selective for the γ-Aminobutyric Acid Type A Receptor (GABAAR) α6 Subtype with Improved Metabolic Stability and Enhanced Bioavailability” (J Med Chem, 2018).

Assays:
HEK-293T = assay: Cytotoxicity against HEK293T cells assessed as reduction in cell viability up to 400 uM after 48 hrs by CellTiter-Glo assay; type: cell-based; conditions: human
In short: (§1)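 HEK293T and HepG2 cells grown in high-glucose DMEM with non-essential amino acids, 10 mM HEPES, penicillin/streptomycin and 10% heat-inactivated FBS. Cells were harvested with trypsin and plated; compound was pin-transferred 3 h later. Incubation was 48 h, then CellTiter-Glo luminescence was read. Controls were DMSO (negative) and a cytotoxic aminoketone (positive). Quadruplicates, three independent runs, normalized to controls, nonlinear regression.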

[1] = AUC (0 to 12 hrs) in Wistar rat plasma at 10 mg/kg, ip administered as single dose by HPLC-MS/MS analysis; type: ADME, organism-based; parameters: time < 12 hr, dose 10 mg/kg, route intraperitoneal
[2] = Ratio of brain AUC (0 to t) to plasma AUC (0 to t), Kp of the compound in Wistar rat at 10 mg/kg, ip administered as single dose by HPLC-MS/MS analysis; type: ADME, organism-based
[3] = target: Voltage-gated inwardly rectifying potassium channel KCNH2 (Homo sapiens, UniProt Q12809); assay: Displacement of [3H]-dofetilide from human ERG expressed in HEK cell membranes at >10 uM after 60 to 90 mins by scintillation counting
Liver = assay: Half life in mouse liver microsomes at 10 uM by LC-MS/MS analysis; type: ADME, microsome
In short: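 Compound at 10 μM final was preincubated 5 min at 37 °C with NADPH regenerating system in phosphate buffer, pH 7.4. Human or mouse liver microsomes (0.5 mg/mL protein) were added to start the reaction. Samples were taken at 0 (no microsomes) and 10–60 min and measured by LC-MS/MS against an internal standard. Half-life = 0.693/k, with k the slope of ln peak-area ratio versus time. Three experiments, each in duplicate.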

Mus musculus [4] = assay: Neurotoxicity in Swiss Webster mouse assessed as induction of motor impairment at 60 mg/kg administered via oral gavage measured after 10 to 60 mins by rotarod method; type: toxicity, organism-based; conditions: in vivo
Rattus norvegicus [5] = assay: Toxicity in Wistar rat assessed as average swim speed at 10 mg/kg, ip administered for 45 mins by cued water-maze apparatus method (reference value: 0.21 +/- 0.01 meter/s); type: organism-based; conditions: in vivo, 0.75 h
[6] = Tmax in Wistar rat brain at 10 mg/kg, ip administered as single dose by HPLC-MS/MS analysis; type: ADME, organism-based
In short: (§2)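 Male Wistar rats (250–350 g) received a single i.p. dose of 10 mg/kg as a 5 mg/ml suspension in 85% water, 14% propylene glycol and 1% Tween 80. Three rats per time point were sacrificed at 5, 20, 60, 180 and 720 min for plasma and brain. Samples were cleaned up by solid-phase extraction and quantified by HPLC-MS/MS.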

[7] = Metabolic stability in mouse liver microsomes assessed as parent compound remaining at 10 uM after 60 mins by LC-MS analysis; type: ADME, microsome; conditions: read-out: Stability
In short: (§3)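 The 60 min samples of the microsomal incubation (10 μM compound, human or mouse liver microsomes at 0.5 mg/mL, NADPH regenerating system, 37 °C) were analysed by LC-MS. Detection used SIM mode with dual ESI/APCI ionization, calibrated to the retention times and masses of the parent and its O-demethylated metabolites. Peak intensities were measured.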

Rattus norvegicus [8] = assay: Toxicity in Wistar rat assessed as grip strength by measuring peak force of pull necessary to overcome strength of animal's grip at 10 mg/kg, ip (reference value: 2.79 +/- 0.16 kg/kg); type: organism-based; conditions: in vivo
Rattus norvegicus [9] = assay: Hyperlocomotor activity in Wistar rat assessed as total distance travelled at 10 mg/kg, ip after 60 mins; type: ADME, organism-based; conditions: in vivo, 1 h
[10] = Cmax in Wistar rat plasma at 10 mg/kg, ip administered as single dose measured at 5 to 720 mins post dose by HPLC-MS/MS analysis; type: ADME, organism-based; parameters: dose 10 mg/kg, route intraperitoneal
In short: (§4)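 Male Wistar rats (250-350 g) given a single 10 mg/kg i.p. dose of a 5 mg/ml suspension in 85% distilled water, 14% propylene glycol, 1% Tween 80. Three rats per time point (5, 20, 60, 180, 720 min). Blood and brain were collected after sacrifice. Drug was recovered by solid phase extraction and quantified by HPLC-MS/MS.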

Rattus norvegicus [11] = assay: Toxicity in Wistar rat assessed as open arm entries at 10 mg/kg, ip administered for 45 mins measured for 5 min by elevated plus maze apparatus method (reference value: 23.07 +/- 5.47%); type: organism-based; conditions: in vivo
Brain = assay: AUC (0 to 12 hrs) in Wistar rat brain at 10 mg/kg, ip administered as single dose by HPLC-MS/MS analysis; type: ADME, organism-based; parameters: dose 10 mg/kg, time < 12 hr, route intraperitoneal; conditions: in vivo
Rattus norvegicus [12] = assay: Toxicity in Wistar rat assessed as peripheral ring distance at 10 mg/kg, ip administered for 45 mins by cued water-maze method (reference value: 67.44 +/- 4.60%); type: organism-based; conditions: in vivo, 0.75 h
HepG2 = assay: Cytotoxicity against human HepG2 cells assessed as reduction in cell viability up to 400 uM after 48 hrs by CellTiter-Glo assay; type: cell-based; conditions: hepg2, 48 h; in short: as §1
Rattus norvegicus [13] = assay: Toxicity in Wistar rat assessed as closed arm entries at 10 mg/kg, ip administered for 45 mins measured for 5 min by elevated plus maze apparatus method (reference value: 3.63 +/- 0.42); type: organism-based; conditions: in vivo
[14] = Cmax in Wistar rat brain at 10 mg/kg, ip administered as single dose measured at 5 to 720 mins post dose by HPLC-MS/MS analysis; type: ADME, organism-based; parameters: dose 10 mg/kg, route intraperitoneal; in short: as §4
[15] = Terminal elimination half-life in Wistar rat plasma at 10 mg/kg, ip administered as single dose by HPLC-MS/MS analysis; type: ADME, organism-based; conditions: read-out: beta t1/2 (converted); in short: as §2
[16] = Tmax in Wistar rat plasma at 10 mg/kg, ip administered as single dose by HPLC-MS/MS analysis; type: ADME, organism-based; in short: as §2
[17] = Terminal elimination half-life in Wistar rat brain at 10 mg/kg, ip administered as single dose by HPLC-MS/MS analysis; type: ADME, organism-based; conditions: read-out: beta t1/2 (converted); in short: as §2
[18] = Metabolic stability in human liver microsomes assessed as parent compound remaining at 10 uM after 60 mins by LC-MS analysis; type: ADME, microsome; conditions: read-out: Stability; in short: as §3
Rattus norvegicus [19] = assay: Toxicity in Wistar rat assessed as total distance traveled at 10 mg/kg, ip administered for 45 mins measured for 5 min by elevated plus maze method (reference value: 6.71 +/- 0.56 meter); type: organism-based; conditions: in vivo
Rattus norvegicus [20] = assay: Toxicity in Wistar rat assessed as total distance traveled at 10 mg/kg, ip administered for 45 mins by cued water-maze method (reference value: 8.04 +/- 1.16 meter); type: organism-based; conditions: in vivo, 0.75 h
[21] = Drug metabolism in mouse liver microsomes assessed as CYP450 mediated-O-demethylated 7-hydroxy-2-[6-(trideuteriomethoxy)-3-pyridyl]-5H-pyrazolo[4,3-c]quinolin-3-one metabolite formation after 60 mins by LC-MS analysis; type: ADME; conditions: 1 h
In short: (§5)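 The 60-min samples from the human or mouse liver microsome incubations (10 µM compound, 0.5 mg/mL protein, NADPH regenerating system, 37 °C, pH 7.4) were run on LC-MS in SIM mode with dual ESI/APCI ionization. The method was calibrated to each component's retention time and mass, and the peak intensities of the parent and O-demethylated metabolites were measured.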

[22] = Drug metabolism in human liver microsomes assessed as CYP450 mediated-O-demethylated 7-hydroxy-2-[6-(trideuteriomethoxy)-3-pyridyl]-5H-pyrazolo[4,3-c]quinolin-3-one metabolite formation after 60 mins by LC-MS analysis; type: ADME; conditions: 1 h; in short: as §5
[23] = Drug metabolism in mouse liver microsomes assessed as CYP450 mediated-O-demethylated 2-(6-hydroxypyridin-3-yl)-7-methoxy-2H-pyrazolo[4,3-c]quinolin-3(5H)-one metabolite formation after 60 mins by LC-MS analysis; type: ADME; conditions: 1 h; in short: as §5
Mus musculus [24] = assay: Neurotoxicity in Swiss Webster mouse assessed as induction of motor impairment at 40 mg/kg administered via oral gavage measured after 10 to 60 mins by rotarod method; type: toxicity, organism-based; conditions: in vivo
In short: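 Female mice were given a single oral gavage dose of 40 mg/kg, either in 50% PBS/40% propylene glycol/10% DMSO or, for poorly soluble compounds, in 2% polyethylene glycol plus 2.5% hydroxymethyl cellulose. Rotarod performance was tested 10, 30 and 60 min after dosing, with diazepam 5 mg/kg as positive control.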

[25] = Drug metabolism in human liver microsomes assessed as CYP450 mediated-O-demethylated 7-hydroxy-2-(6-hydroxypyridin-3-yl)-2H-pyrazolo[4,3-c]quinolin-3(5H)-one metabolite formation after 60 mins by LC-MS analysis; type: ADME; conditions: 1 h; in short: as §5
[26] = Drug metabolism in human liver microsomes assessed as CYP450 mediated-O-demethylated 2-(6-hydroxypyridin-3-yl)-7-methoxy-2H-pyrazolo[4,3-c]quinolin-3(5H)-one metabolite formation after 60 mins by LC-MS analysis; type: ADME; conditions: 1 h; in short: as §5
[27] = Drug metabolism in mouse liver microsomes assessed as CYP450 mediated-O-demethylated 7-hydroxy-2-(6-hydroxypyridin-3-yl)-2H-pyrazolo[4,3-c]quinolin-3(5H)-one metabolite formation after 60 mins by LC-MS analysis; type: ADME; conditions: 1 h; in short: as §5
Mus musculus [28] = assay: Neurotoxicity in Swiss Webster mouse assessed as induction of motor impairment at 5 mg/kg administered via oral gavage measured after 10 to 60 mins by rotarod method; type: toxicity, organism-based; conditions: in vivo
In short: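 Female Swiss Webster mice were given diazepam 5 mg/kg by oral gavage as the positive control. Rotarod performance was tested 10, 30 and 60 min after dosing.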

Voltage-gated inwardly rectifying potassium channel KCNH2, sequence (Q12809 whole entry): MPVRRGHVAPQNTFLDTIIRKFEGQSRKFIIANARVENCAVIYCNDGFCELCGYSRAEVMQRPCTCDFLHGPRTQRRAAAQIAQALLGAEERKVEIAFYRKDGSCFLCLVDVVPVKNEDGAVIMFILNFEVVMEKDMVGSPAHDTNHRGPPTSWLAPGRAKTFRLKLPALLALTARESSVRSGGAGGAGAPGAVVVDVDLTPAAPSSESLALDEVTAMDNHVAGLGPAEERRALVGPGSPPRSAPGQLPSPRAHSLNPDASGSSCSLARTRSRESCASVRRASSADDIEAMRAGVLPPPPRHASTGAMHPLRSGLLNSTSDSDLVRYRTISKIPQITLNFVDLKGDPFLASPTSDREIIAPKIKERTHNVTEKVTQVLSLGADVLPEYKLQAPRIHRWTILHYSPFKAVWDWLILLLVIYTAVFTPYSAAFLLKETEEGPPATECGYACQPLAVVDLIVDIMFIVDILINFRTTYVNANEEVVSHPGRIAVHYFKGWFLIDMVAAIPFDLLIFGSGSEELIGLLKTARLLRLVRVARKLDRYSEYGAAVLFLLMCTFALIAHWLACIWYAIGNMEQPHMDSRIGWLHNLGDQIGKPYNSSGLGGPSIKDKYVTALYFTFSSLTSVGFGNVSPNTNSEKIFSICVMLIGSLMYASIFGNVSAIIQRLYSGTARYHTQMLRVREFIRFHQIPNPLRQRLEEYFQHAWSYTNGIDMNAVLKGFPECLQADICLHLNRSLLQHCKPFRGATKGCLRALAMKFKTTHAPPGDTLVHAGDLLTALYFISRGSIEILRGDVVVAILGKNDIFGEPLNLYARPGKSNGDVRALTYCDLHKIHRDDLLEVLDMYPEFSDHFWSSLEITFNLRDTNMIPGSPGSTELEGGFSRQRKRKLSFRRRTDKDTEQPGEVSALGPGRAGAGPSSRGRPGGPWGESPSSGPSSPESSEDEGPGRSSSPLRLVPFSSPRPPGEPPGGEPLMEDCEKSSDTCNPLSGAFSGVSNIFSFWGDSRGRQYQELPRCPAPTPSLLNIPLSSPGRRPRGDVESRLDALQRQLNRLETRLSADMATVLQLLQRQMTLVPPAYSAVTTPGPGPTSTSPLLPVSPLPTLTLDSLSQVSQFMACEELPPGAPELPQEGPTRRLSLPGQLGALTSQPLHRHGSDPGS

[2H]C([2H])([2H])Oc1ccccc1-n1nc2c3cc(Cl)ccc3[nH]cc-2c1=O
Activity (HEK-293T): Non-Toxic | AUC(0-t) at 12 h [1]: 1800 ng·h/mL | Kp [2]: 0.15 | inhibition (INH) [3]: Not Active | t1/2 (Liver): 16.6 h | Activity (Mus musculus [4]): Non-Toxic | Activity (Rattus norvegicus [5]): 0.22 meter/s | Tmax [6]: 0.78 h | remaining at 1 h, 10 µM [7]: 94.9% | Activity (Rattus norvegicus [8]): 2.66 kg/kg | Activity (Rattus norvegicus [9]): Non-Toxic | Cmax [10]: 434 ng/mL | Activity (Rattus norvegicus [11]): 20.6% | AUC (Brain): 269.03 ng·h/g | Activity (Rattus norvegicus [12]): 69.34% | Activity (HepG2): Non-Toxic | Activity (Rattus norvegicus [13]): 3.5 | Cmax [14]: 65.6 ng/g | half-life [15]: 3.66 h | Tmax [16]: 0.78 h | half-life [17]: 5.54 h | remaining at 1 h, 10 µM [18]: 94.8% | Activity (Rattus norvegicus [19]): 6.14 m | Activity (Rattus norvegicus [20]): 9.93 m

[2H]C([2H])([2H])Oc1ccc(-n2nc3c4ccc(OC)cc4[nH]cc-3c2=O)cn1
inhibition (INH) [3]: Not Active | Drug metabolism [21]: Metabolite_Detected | Drug metabolism [22]: Metabolite_Detected | Drug metabolism [23]: Metabolite_Detected | remaining at 1 h, 10 µM [7]: 92.4% | Activity (Mus musculus [24]): Non-Toxic | Drug metabolism [25]: Metabolite_Detected | Drug metabolism [26]: Metabolite_Detected | Drug metabolism [27]: Metabolite_Detected | remaining at 1 h, 10 µM [18]: 92.6%

CN1C(=O)CN=C(c2ccccc2)c2cc(Cl)ccc21 [DIAZEPAM]
Activity (Mus musculus [28]): Toxic
